ChEMBL document CHEMBL2424522, “Demonic axe-like conjugated alkynes in combating microbes” (2013)
Converted amounts (≈) assume the structure as drawn.

Tests used:
Assay type in all cases: functional
Aspergillus flavus [1] = experiment: Antifungal activity against Aspergillus flavus MTCC 277 at 100 ug/ml after 48 hrs by agar well diffusion method; conditions: MTCC 277, 48 h, read-out: IZ
Procedure, shortened: (§1)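 Test samples and DMSO controls incubated at 27 °C for 48 h. Inhibition zone diameter measured in mm. Three to four replicates per treatment.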

Aspergillus niger [2] = experiment: Antifungal activity against Aspergillus niger MTCC 344 at 100 ug/ml after 48 hrs by agar well diffusion method; conditions: MTCC 344, 48 h, read-out: IZ; procedure, shortened: as §1
Saccharomyces cerevisiae [3] = experiment: Antifungal activity against Saccharomyces cerevisiae MTCC 36 at 100 ug/ml after 48 hrs by agar well diffusion method; conditions: MTCC 36, 48 h, read-out: IZ; procedure, shortened: as §1
Diutina rugosa [4] = experiment: Antifungal activity against Candida rugosa NCIM 3462 at 100 ug/ml after 48 hrs by agar well diffusion method; conditions: NCIM 3462, 48 h, read-out: IZ; procedure, shortened: as §1
Candida albicans [5] = experiment: Antifungal activity against Candida albicans MTCC 227 at 100 ug/ml after 48 hrs by agar well diffusion method; conditions: MTCC 227, 48 h, read-out: IZ; procedure, shortened: as §1
Aspergillus flavus [6] = experiment: Antifungal activity against Aspergillus flavus MTCC 277 at 50 ug/ml after 48 hrs by agar well diffusion method; conditions: MTCC 277, 48 h, read-out: IZ; procedure, shortened: as §1
Aspergillus niger [7] = experiment: Antifungal activity against Aspergillus niger MTCC 344 at 50 ug/ml after 48 hrs by agar well diffusion method; conditions: MTCC 344, 48 h, read-out: IZ; procedure, shortened: as §1
Saccharomyces cerevisiae [8] = experiment: Antifungal activity against Saccharomyces cerevisiae MTCC 36 at 50 ug/ml after 48 hrs by agar well diffusion method; conditions: MTCC 36, 48 h, read-out: IZ; procedure, shortened: as §1
Diutina rugosa [9] = experiment: Antifungal activity against Candida rugosa NCIM 3462 at 50 ug/ml after 48 hrs by agar well diffusion method; conditions: NCIM 3462, 48 h, read-out: IZ; procedure, shortened: as §1
Candida albicans [10] = experiment: Antifungal activity against Candida albicans MTCC 227 at 50 ug/ml after 48 hrs by agar well diffusion method; conditions: MTCC 227, 48 h, read-out: IZ; procedure, shortened: as §1
Klebsiella pneumoniae = experiment: Antibacterial activity against Klebsiella pneumoniae MTCC 618 by broth dilution method
Procedure, shortened: (§2)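 Broth dilution per NCCL standards; all phosphorus ylides and conjugated alkynes tested in vitro.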

Pseudomonas aeruginosa = experiment: Antibacterial activity against Pseudomonas aeruginosa MTCC 741 by broth dilution method; procedure, shortened: as §2
Escherichia coli = experiment: Antibacterial activity against Escherichia coli MTCC 443 by broth dilution method; procedure, shortened: as §2
[11] = test system: Staphylococcus epidermidis; experiment: Antibacterial activity against Staphylococcus epidermidis MTCC 435 by broth dilution method; procedure, shortened: as §2
Staphylococcus aureus = experiment: Antibacterial activity against Staphylococcus aureus MTCC 96 by broth dilution method; procedure, shortened: as §2
Bacillus subtilis = experiment: Antibacterial activity against Bacillus subtilis MTCC 441 by broth dilution method; procedure, shortened: as §2

SMILES | zone of inhibition at 100 µg/mL (Aspergillus flavus [1]) [mm] | zone of inhibition at 100 µg/mL (Aspergillus niger [2]) [mm] | zone of inhibition at 100 µg/mL (Saccharomyces cerevisiae [3]) [mm] | zone of inhibition at 100 µg/mL (Diutina rugosa [4]) [mm] | zone of inhibition at 100 µg/mL (Candida albicans [5]) [mm] | zone of inhibition at 50 µg/mL (Aspergillus flavus [6]) [mm] | zone of inhibition at 50 µg/mL (Aspergillus niger [7]) [mm] | zone of inhibition at 50 µg/mL (Saccharomyces cerevisiae [8]) [mm] | zone of inhibition at 50 µg/mL (Diutina rugosa [9]) [mm] | zone of inhibition at 50 µg/mL (Candida albicans [10]) [mm] | MIC (Klebsiella pneumoniae) [µg/mL] | MIC (Pseudomonas aeruginosa) [µg/mL] | MIC (Escherichia coli) [µg/mL] | MIC [11] [µg/mL] | MIC (Staphylococcus aureus) [µg/mL] | MIC (Bacillus subtilis) [µg/mL]
N#CC#Cc1ccc(Cl)nc1 | 47 | 43 | 10 | 28 | 40 | 44 | 39 | 0 | 33 | 35 | 3.12 (≈ 19.2 µM) | 0.78 (≈ 4.8 µM) | 100 (≈ 615 µM) | 6.25 (≈ 38.4 µM) | 1.56 (≈ 9.6 µM) | 1.56 (≈ 9.6 µM)
N#CC#Cc1cccnc1Cl | 39 | 30 | 11 | 29 | 28 | 35 | 26 | 0 | 23 | 23 | 12.5 (≈ 76.9 µM) | 0.78 (≈ 4.8 µM) | 100 (≈ 615 µM) | 50 (≈ 308 µM) | 6.25 (≈ 38.4 µM) | 3.12 (≈ 19.2 µM)
CCOC(=O)C#Cc1ccc(Cl)nc1 | 25 | 29 | 29 | 15 | 20 | 20 | 25 | 25 | 10 | 15 | 6.25 (≈ 29.8 µM) | 0.78 (≈ 3.72 µM) | 100 (≈ 477 µM) | 50 (≈ 239 µM) | 1.56 (≈ 7.44 µM) | 6.25 (≈ 29.8 µM)
CC(C)OC(=O)C#Cc1ccc(Cl)nc1 | 19 | 23 | 17 | 11 | 19 | 12 | 17 | 11 | 0 | 13 | 12.5 (≈ 55.9 µM) | 1.56 (≈ 6.97 µM) | 100 (≈ 447 µM) | 1.56 (≈ 6.97 µM) | 1.56 (≈ 6.97 µM) | 50 (≈ 224 µM)
N#CC#Cc1cc(F)c(Cl)nc1Cl | 25 | 24 | 10 | 11 | 16 | 20 | 20 | 0 | 0 | 11 | 12.5 (≈ 58.1 µM) | 100 (≈ 465 µM) | 100 (≈ 465 µM) | 25 (≈ 116 µM) | 12.5 (≈ 58.1 µM) | 6.25 (≈ 29.1 µM)
Cc1ccccc1C#CC#N | 0 | 0 | 0 | 0 | 0 | 0 | 0 | 0 | 0 | 0 | > 150 | > 150 | > 150 | > 150 | > 150 | > 150
CCOC(=O)C#Cc1ccccc1C | 0 | 0 | 0 | 0 | 0 | 0 | 0 | 0 | 0 | 0 | > 150 | > 150 | > 150 | > 150 | > 150 | > 150
CCOC(=O)C#CC(C)(C)C | 0 | 0 | 0 | 0 | 0 | 0 | 0 | 0 | 0 | 0 | > 150 | > 150 | > 150 | > 150 | > 150 | > 150
C[C@@H]1[C@H](O)[C@@H](C)/C=C/C=C/C=C/C=C/C=C/C=C/C=C/[C@H](O[C@@H]2O[C@H](C)[C@@H](O)[C@H](N)[C@@H]2O)C[C@@H]2O[C@](O)(C[C@@H](O)C[C@@H](O)[C@H](O)CC[C@@H](O)C[C@@H](O)CC(=O)O[C@H]1C)C[C@H](O)[C@H]2C(=O)O [AMPHOTERICIN B] | – | – | – | – | – | 25 | 25 | 22 | 21 | 23.5 | – | – | – | – | – | –
